Measured values of several laboratories.
Target: Phosphatidylinositol 5-phosphate 4-kinase type-2 gamma (PIP4K2C, Homo sapiens, UniProt Q8TBX8)
Sequence (Q8TBX8 1-421, as in one of the studies): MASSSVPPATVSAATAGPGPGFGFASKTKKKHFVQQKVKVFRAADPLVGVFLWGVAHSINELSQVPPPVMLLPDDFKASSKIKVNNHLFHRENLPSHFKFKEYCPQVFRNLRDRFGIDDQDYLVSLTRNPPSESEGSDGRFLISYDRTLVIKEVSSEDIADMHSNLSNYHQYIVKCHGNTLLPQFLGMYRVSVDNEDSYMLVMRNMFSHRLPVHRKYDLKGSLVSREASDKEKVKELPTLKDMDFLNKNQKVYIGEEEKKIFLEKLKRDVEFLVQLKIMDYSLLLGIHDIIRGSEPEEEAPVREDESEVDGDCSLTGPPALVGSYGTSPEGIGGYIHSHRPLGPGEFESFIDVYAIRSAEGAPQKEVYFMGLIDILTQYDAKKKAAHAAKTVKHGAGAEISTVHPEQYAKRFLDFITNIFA

O=C(NCC1CCOCC1)c1n[nH]cc1NC(=O)c1c(F)cccc1F — remaining binding (binding; competition with immobilised ligand; 1 µM): 91%
C[C@@H]1CCN(c2nccc(-c3cnn4ncccc34)n2)C1 — remaining binding (binding; 1 µM): 40%
CCN1CCN(Cc2ccc(C(=O)Nc3ccc(C)c(Oc4ccc5c(c4)CC(=O)N5)c3)cc2C(F)(F)F)CC1 — remaining binding (binding; competition with immobilised ligand; 1 µM): 100%
N[C@@H]1CCN(c2nccc(-c3cnn4ncccc34)n2)C1 — remaining binding (binding; 1 µM): 64%
CNC(=O)c1ccc(Nc2ncc(C(F)(F)F)c(NCc3nccnc3N(C)S(C)(=O)=O)n2)cc1 — remaining binding (cell-free assay; competition with immobilised ligand; 0.1 µM): 40%
COc1cnc(Nc2cccc(S(N)(=O)=O)c2)nc1N1CCN(c2ccccc2)C(=O)C1 — remaining binding (binding; competition with immobilised ligand; 1 µM): 0.95%
Cc1cnc(Nc2ccc(C(=O)N3CCC(N4CCCC4)CC3)cc2)nc1-c1cc2ccccc2s1 — remaining binding (binding; competition with immobilised ligand; 1 µM): 5.6%
COc1ccnn2ncc(-c3ccnc(N(C)C)n3)c12 — remaining binding (binding; 1 µM): 80%
CC(C)CC(=O)N1CCc2nc(-c3ccc(Br)cc3)nc(N(C)Cc3ccccc3)c2C1 — remaining binding (cell-free assay; competition with immobilised ligand; 0.1 µM): 96%
O=C(NCCCN1CCOCC1)c1ccc(Nc2nccc(-c3cc4ccccc4s3)n2)cc1 — remaining binding (binding; competition with immobilised ligand; 1 µM): 1.9%
CN(c1nccc(-c2cnn3ncccc23)n1)C1CC1 — remaining binding (binding; 1 µM): 100%
C=CC(=O)N1CCC(C(=O)NCC(=O)N2CCN(c3nc(-c4cnc(N)nc4C(F)F)nc(N4CCOCC4)n3)CC2)CC1 — remaining binding (binding; competition with immobilised ligand; 1 µM): 95%
NS(=O)(=O)c1cc(NC(=O)Cc2ccccc2)ccc1Oc1cccc(Cl)c1 — remaining binding (cell-free assay; competition with immobilised ligand; 1 µM): 100%
CN(C)c1nccc(-c2cnc3ncccn23)n1 — remaining binding (binding; 1 µM): 93%
CCS(=O)(=O)c1cc2cc(C[C@@](O)(CC(C)(C)c3ccc(F)cc3C(N)=O)C(F)(F)F)[nH]c2cn1 — remaining binding (cell-free assay; competition with immobilised ligand; 1 µM): 100%
CN(CCCC(F)(F)F)c1nccc(-c2cnn3ncccc23)n1 — remaining binding (binding; 1 µM): 100%
CC(=O)N1CCC(c2ccc(C(=O)NC3=NCCN3)cc2C(F)(F)F)CC1 — remaining binding (cell-free assay; competition with immobilised ligand; 1 µM): 94%
O=C(NCCCN1CCOCC1)c1ccc(Nc2ncc(Cl)c(-c3ccc(Cl)s3)n2)cc1 — remaining binding (binding; competition with immobilised ligand; 1 µM): 15%
CNCc1ccccc1-c1csc([C@H](C)Nc2nc(C)nc3cc(OC)c(OC)cc23)c1 — remaining binding (cell-free assay; competition with immobilised ligand; 1 µM): 100%
Cc1cnn2ncc(-c3ccnc(N(C)C)n3)c2c1 — remaining binding (binding; 1 µM): 80%
Cc1c(NC(=O)c2cc(C(N)=O)nc3cc(F)ccc23)c(C(F)(F)F)nn1Cc1ccc(C(C)(C)C)cc1 — remaining binding (cell-free assay; competition with immobilised ligand; 1 µM): 76%
c1cncc(-c2cccc(Nc3nccc(NC4CCCCC4)n3)c2)c1 — remaining binding (binding; competition with immobilised ligand; 10 µM): 21%
